Legend:
[1] = Cytotoxicity against human Hep3B cells after 48 hrs by MTT assay; assay type: functional, cell-based, Hep 3B2
Summary of the method: (§1)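 Detroit 551 normal skin cells and Hep 3B hepatoma cells grown in DMEM with 10% FBS, penicillin/streptomycin and 1% L-glutamine at 37 °C, 5% CO2. Log-phase cells treated with vehicle or a range of concentrations for 48 h. MTT reduction read at 570 nm. IC50 (50% proliferation inhibition) taken from 3 independent experiments.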

MCF7 = assay: Cytotoxicity against human MCF7 cells after 48 hrs by MTT assay; assay type: functional, cell-based; conditions: MCF7, 48 h
Summary of the method: (§2)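 Log-phase tumour cells grown in RPMI-1640 with 10% FBS, penicillin/streptomycin and 1% L-glutamine at 37 °C, 5% CO2. Cells treated with vehicle or a range of concentrations for 48 h. Growth measured by MTT reduction, absorbance at 570 nm. IC50 is the concentration giving 50% proliferation inhibition, from 3 independent experiments.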

SK-OV-3 = assay: Cytotoxicity against human SKOV3 cells after 48 hrs by MTT assay; assay type: functional, cell-based; conditions: SK-OV-3, 48 h; summary of the method: as §2
Detroit 551 = assay: Cytotoxicity against human Detroit 551 cells after 48 hrs by MTT assay; assay type: cell-based; conditions: Detroit 551, 48 h; summary of the method: as §1
[2] = Cytotoxicity against human 2774 cells after 48 hrs by MTT assay; assay type: functional, cell-based
COLO 205 = assay: Cytotoxicity against human COLO205 cells after 48 hrs by MTT assay; assay type: functional, cell-based; conditions: COLO 205, 48 h; summary of the method: as §2
HL-60 = assay: Cytotoxicity against human HL60 cells after 48 hrs by MTT assay; assay type: functional, cell-based; conditions: HL-60, 48 h; summary of the method: as §2
A498 = assay: Cytotoxicity against human A498 cells after 48 hrs by MTT assay; assay type: functional, cell-based; conditions: A498, 48 h; summary of the method: as §2
[3] = Cytotoxicity against human H460 cells after 48 hrs by MTT assay; assay type: functional, cell-based; conditions: NCI-H460, 48 h; summary of the method: as §2

| Compound | IC50 [1] | IC50 (MCF7) | IC50 (SK-OV-3) | IC50 (Detroit 551) | IC50 [2] | IC50 (COLO 205) | IC50 (HL-60) | IC50 (A498) | IC50 [3] |
| --- | --- | --- | --- | --- | --- | --- | --- | --- | --- |
| COc1cccc(OC)c1-c1cc(=O)[nH]c2cc3c(cc12)OCO3 | > 100 µM | 29.8 µM | > 30 µM | > 100 µM | > 30 µM | > 50 µM | > 100 µM | > 50 µM | > 100 µM |
| COc1cc(OC)c(-c2cc(=O)[nH]c3cc4c(cc23)OCO4)c(OC)c1 | > 100 µM | 21 µM | > 30 µM | > 100 µM | > 30 µM | 37.4 µM | 75 µM | > 50 µM | 67.6 µM |
| COc1cc(OC)cc(-c2cc(=O)[nH]c3cc4c(cc23)OCO4)c1 | > 10 µM | > 30 µM | > 30 µM | > 10 µM | 8.3 µM | > 50 µM | 2.9 µM | 11.7 µM | > 10 µM |
| O=c1cc(-c2cccc(F)c2)c2cc3c(cc2[nH]1)OCO3 | > 20 µM | > 30 µM | > 30 µM | > 20 µM | 24.5 µM | > 50 µM | > 20 µM | > 50 µM | > 20 µM |
| COc1ccc(OC)c(-c2cc(=O)[nH]c3cc4c(cc23)OCO4)c1 | 10 µM | 3.7 µM | 20 µM | > 100 µM | 6.5 µM | 6.1 µM | 3.5 µM | 28.9 µM | 10 µM |
| O=c1cc(-c2ccc(F)cc2)c2cc3c(cc2[nH]1)OCO3 | > 20 µM | > 30 µM | > 30 µM | > 20 µM | 17.6 µM | > 50 µM | > 60 µM | > 50 µM | > 20 µM |
| COc1ccc(-c2cc(=O)[nH]c3cc4c(cc23)OCO4)cc1 | > 20 µM | > 30 µM | 26.8 µM | > 20 µM | > 30 µM | > 50 µM | > 20 µM | > 25 µM | > 20 µM |
| COc1cc(-c2cc(=O)[nH]c3cc4c(cc23)OCO4)cc(OC)c1OC | 5 µM | 4.5 µM | 0.93 µM | > 25 µM | 2.1 µM | > 50 µM | 2.3 µM | > 50 µM | 7.6 µM |
| COc1cc([C@@H]2c3cc4c(cc3[C@@H](O[C@@H]3O[C@@H]5CO[C@@H](C)O[C@H]5[C@H](O)[C@H]3O)[C@H]3COC(=O)[C@H]23)OCO4)cc(OC)c1O [ETOPOSIDE] | – | – | – | – | – | – | 5.48 µM | – | 1 µM |
| O=c1cc(-c2ccccc2F)c2cc3c(cc2[nH]1)OCO3 | > 100 µM | > 30 µM | > 30 µM | > 100 µM | 26.4 µM | > 50 µM | > 100 µM | > 50 µM | > 100 µM |
| COc1cccc(-c2cc(=O)[nH]c3cc4c(cc23)OCO4)c1 | > 10 µM | 14.9 µM | 24.6 µM | > 10 µM | 15.6 µM | 39.6 µM | > 10 µM | > 50 µM | > 10 µM |
| COc1ccccc1-c1cc(=O)[nH]c2cc3c(cc12)OCO3 | 23.3 µM | 27.1 µM | 26.6 µM | > 25 µM | 18.8 µM | 18.1 µM | 10 µM | 9.8 µM | > 25 µM |
| O=c1cc(-c2ccccc2)c2cc3c(cc2[nH]1)OCO3 | > 50 µM | 18.5 µM | > 30 µM | > 50 µM | > 30 µM | > 50 µM | > 50 µM | 42.7 µM | > 50 µM |
| O=c1[nH]cc(F)c(=O)[nH]1 [FLUOROURACIL] | – | – | – | – | – | – | 22.3 µM | – | 26.7 µM |
| COc1ccc(-c2cc(=O)[nH]c3cc4c(cc23)OCO4)cc1OC | 14.6 µM | 14.3 µM | 6.4 µM | 23.6 µM | 6.6 µM | 16.8 µM | 4.1 µM | 25.6 µM | 14.4 µM |
